Data: ChEMBL document CHEMBL2029228, “Antimalarial activity of 9a-N substituted 15-membered azalides with improved in vitro and in vivo activity over azithromycin” (J Med Chem, 2012)
The source made the active and inactive calls. No cut-off for these calls is given here.

Key:
[1] = Aqueous solubility of the compound; assay type: physicochemical; settings: buffer
Plasmodium falciparum = assay: Antimalarial activity against mefloquine-resistant Plasmodium falciparum TM91C235 assessed as [3H]hypoxanthine incorporation after 48 hrs; assay type: functional, organism-based
In short: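 Tritiated hypoxanthine incorporation assay (Desjardins method, Milhous modification) with 48 h drug exposure. Uses P. falciparum clone TM91C235 (Southeast Asian, mefloquine-resistant). Compounds 2-fold diluted over 11 concentrations. IC50 derived by nonlinear logistic dose-response fitting, averaged where multiple runs were done.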

HepG2 = assay: Cytotoxicity against human HepG2 cells after 24 hrs by MTS assay; assay type: cell-based; settings: HepG2, 24 h
In short: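 HepG2 cells kept in RPMI 1640 with 10% FBS plus antibiotics at 37 °C, 5% CO₂. 50 000 cells per well exposed to 10 two-fold serial dilutions for 24 h. MTS reagent then added for 2 h more, absorbance read at 490 nm, IC50 derived.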

Liver microsomes [2] = assay: Intrinsic clearance in human liver microsomes assessed per gram of liver at 1 uM after 60 mins at pH 7.4 by LC-MS/MS analysis; assay type: ADME, Microsome; settings: pH 7.4, 1 h
In short: (§1)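 Liver microsomes (0.5 mg protein/mL) in 50 mM potassium phosphate pH 7.4 with 1.0 μM compound at 37 °C for 60 min. Reaction started with NADP/glucose-6-phosphate/MgCl₂/G6PDH cofactor mix; solvent 1% final. LC-MS/MS read-out. CLi from first-order elimination constant by nonlinear regression, corrected for incubation volume, assuming 52.5 mg microsomal protein/g liver.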

Liver microsomes [3] = assay: Intrinsic clearance in rat liver microsomes assessed per gram of liver at 1 uM after 60 mins at pH 7.4 by LC-MS/MS analysis; assay type: ADME, Microsome; settings: pH 7.4, 1 h; in short: as §1
Liver = assay: Intrinsic clearance in mouse liver microsomes assessed per gram of liver at 1 uM after 60 mins at pH 7.4 by LC-MS/MS analysis; assay type: ADME, Microsome; settings: pH 7.4, 1 h; in short: as §1
Plasma = assay: (§2) Plasma protein binding in mouse at 1 ug/ml after 30 mins; assay type: ADME, cell-free; settings: 0.5 h
In short: (§3)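 Ultrafiltration on mouse plasma preincubated 15 min at 37 °C, compound spiked to 1 μg/mL final. Aliquots taken at 0 and 15 min, remainder spun through a 10 kDa filter for 30 min at 37 °C, 2850 g. Filtrate deproteinized and analysed by LC-MS/MS.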

[4] = Clearance at steady state in CD1 mouse at 5 mg/kg, iv; assay type: ADME, organism-based; parameters: dose 5 mg/kg, route intravenous; settings: in vivo, read-out: CLss
In short: (§4)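 Male CD-1 mice (N = 3 per route) dosed IV at 5 mg/kg or orally at 25 mg/kg while fasted, mostly in saline (2.5 mg/mL). Tail-vein blood taken up to 24 h, cardiac puncture at 30 h. Samples hemolyzed, protein-precipitated with acetonitrile plus internal standard, analysed by positive ESI LC-MS/MS.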

[5] = Volume of distribution at steady state in CD1 mouse at 5 mg/kg, iv; assay type: ADME, organism-based; parameters: dose 5 mg/kg, route intravenous; settings: in vivo, read-out: Vdss; in short: as §4
[6] = Half life in CD1 mouse at 5 mg/kg, iv; assay type: ADME, organism-based; parameters: dose 5 mg/kg, route intravenous; settings: CD1, mouse, in vivo; in short: as §4
[7] = Oral bioavailability in CD1 mouse at 25 mg/kg; assay type: ADME, organism-based; settings: in vivo; in short: as §4
[8] = Fraction unbound in CD1 mouse plasma at 5 mg/kg, iv; assay type: ADME, organism-based; parameters: dose 5 mg/kg, route intravenous
In short: (§5)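 Fraction unbound measured in mouse plasma by ultrafiltration at 1 μg/mL. Unbound clearance = blood clearance/fu, assuming blood/plasma ratio of 1. Blood clearance comes from male CD-1 mice dosed IV at 5 mg/kg, with tail-vein sampling up to 24 h and LC-MS/MS analysis.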

Mus musculus = assay: Unbound clearance in CD1 mouse at 5 mg/kg, iv; assay type: ADME, organism-based; parameters: dose 5 mg/kg, route intravenous; settings: in vivo; in short: as §5
Plasmodium berghei [9] = assay: Antimalarial activity against Plasmodium berghei KBG173 infected in mouse assessed as increase in mouse survival time at 5 mg/kg, iv BID administered on day 3, 4 and 5 post infection relative to azithromycin; assay type: functional
In short: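 Male mice (24−30 g) inoculated intraperitoneally with 5 × 10⁶ P. berghei KBG-173-infected erythrocytes; parasitemia 1.0–3.7% by day 3. IV dosing twice daily on days 3, 4 and 5 post-infection. Read-out is the survival time of the last animal alive. Mice blood-smear negative on day 31 counted as cured; mice losing ≥20% body weight sacrificed.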

[10] = as §2; assay type: ADME, cell-free; settings: read-out: PPB (converted); in short: as §3
Plasmodium berghei [11] = assay: Antimalarial activity against Plasmodium berghei KBG173 infected in mouse assessed as decrease in parasitemia at 5 mg/kg, iv BID administered on day 3, 4 and 5 post infection measured on day 31 relative to control; assay type: functional, organism-based; parameters: dose 5 mg/kg
In short: (§6)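 Male mice (24–30 g) inoculated intraperitoneally with 5 × 10⁶ P. berghei KBG-173-infected erythrocytes; parasitemia about 1.0–3.7% by day 3. Dosing twice daily on days 3–5 postinfection. Blood smears negative on day 31 counted as cured, scored as cured/total mice (5 per dose). Mice losing ≥20% body weight sacrificed.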

Plasmodium berghei [12] = assay: Antimalarial activity against Plasmodium berghei KBG173 infected in mouse assessed as decrease in parasitemia at 2.5 mg/kg, iv BID administered on day 3, 4 and 5 post infection measured on day 31 relative to control; assay type: functional, organism-based; parameters: dose 2.5 mg/kg; in short: as §6
Plasmodium berghei [13] = assay: Antimalarial activity against Plasmodium berghei KBG173 infected in mouse assessed as decrease in parasitemia at 1.25 mg/kg, iv BID administered on day 3, 4 and 5 post infection measured on day 31 relative to control; assay type: functional, organism-based; parameters: dose 1.25 mg/kg; in short: as §6
Plasmodium berghei [14] = assay: Antimalarial activity against Plasmodium berghei KBG173 infected in mouse assessed as decrease in parasitemia at 5 mg/kg, ip BID administered on day 3, 4 and 5 post infection measured on day 31 relative to control; assay type: functional, organism-based; parameters: dose 5 mg/kg; in short: as §6
Plasmodium berghei [15] = assay: Antimalarial activity against Plasmodium berghei KBG173 infected in mouse assessed as decrease in parasitemia at 2.5 mg/kg, ip BID administered on day 3, 4 and 5 post infection measured on day 31 relative to control; assay type: functional, organism-based; parameters: dose 2.5 mg/kg; in short: as §6
Plasmodium berghei [16] = assay: Antimalarial activity against Plasmodium berghei KBG173 infected in mouse assessed as decrease in parasitemia at 1.25 mg/kg, ip BID administered on day 3, 4 and 5 post infection measured on day 31 relative to control; assay type: functional, organism-based; parameters: dose 1.25 mg/kg; in short: as §6
Plasmodium berghei [17] = assay: Antimalarial activity against Plasmodium berghei KBG173 infected in mouse assessed as cured mouse at 5 mg/kg, iv BID administered on day 3, 4 and 5 post infection measured up to day 31; assay type: functional, organism-based; parameters: dose 5 mg/kg; in short: as §6

Row | Compound | solubility [1] | IC50 (Plasmodium falciparum) [nM] | IC50 (HepG2) [nM] | CLint (Liver microsomes [2]) [mL/min/g] | CLint (Liver microsomes [3]) [mL/min/g] | CLint (Liver) [mL/min/g] | clearance [4] [mL/min/kg] | Vd [5] [L/kg] | half-life [6] [h] | bioavailability [7] [%] | fraction unbound [8] | CL free (Mus musculus) [mL/min/kg] | Survival (Plasmodium berghei [9]) [days] | other results
1 | CC(=O)O.CC[C@H]1OC(=O)[C@H](C)[C@@H](O[C@H]2C[C@@](C)(OC)[C@@H](O)[C@H](C)O2)[C@H](C)[C@@H](O[C@@H]2O[C@H](C)C[C@H](N(C)C)[C@H]2O)[C@](C)(O)C[C@@H](C)CN(CCC(=O)N[C@H](C)c2cccc3ccccc23)[C@H](C)[C@@H](O)[C@]1(C)O | >= 10 mg kg-1 |  |  |  |  |  |  |  |  |  |  |  |  | 
2 | CC[C@H]1OC(=O)[C@H](C)[C@@H](O[C@H]2C[C@@](C)(OC)[C@@H](O)[C@H](C)O2)[C@H](C)[C@@H](O[C@@H]2O[C@H](C)C[C@H](N(C)C)[C@H]2O)[C@](C)(O)C[C@@H](C)CN(CCCNc2ccnc3ccccc23)[C@H](C)[C@@H](O)[C@]1(C)O |  | 25 | > 50000 | < 0.6 | < 0.6 | < 0.6 | 7.7 | 4.9 | 14.4 | 1.7 | 0.39 | 20 | 3 | PPB (Plasma): 43%
3 | CC(=O)O.CC[C@H]1OC(=O)[C@H](C)[C@@H](O[C@H]2C[C@@](C)(OC)[C@@H](O)[C@H](C)O2)[C@H](C)[C@@H](O[C@@H]2O[C@H](C)C[C@H](N(C)C)[C@H]2O)[C@](C)(O)C[C@@H](C)CN(CCCNc2ccnc3cc(Cl)ccc23)[C@H](C)[C@@H](O)[C@]1(C)O | >= 10 mg kg-1 |  |  |  |  |  |  |  |  |  |  |  |  | 
4 | CC[C@H]1OC(=O)[C@H](C)[C@@H](O[C@H]2C[C@@](C)(OC)[C@@H](O)[C@H](C)O2)[C@H](C)[C@@H](O[C@@H]2O[C@H](C)C[C@H](N(C)C)[C@H]2O)[C@](C)(O)C[C@@H](C)CN(CCC(=O)N[C@H](C)c2cccc3ccccc23)[C@H](C)[C@@H](O)[C@]1(C)O |  | 95 | > 30000 | 1.8 |  |  | 10.5 | 7.8 | 16.5 | 23.6 | 0.13 | 81 | -9 | fraction unbound at 0.5 h, 1 ug/ml [10]: 0.13
5 | CC[C@H]1OC(=O)[C@H](C)[C@@H](O[C@H]2C[C@@](C)(OC)[C@@H](O)[C@H](C)O2)[C@H](C)[C@@H](O[C@@H]2O[C@H](C)C[C@H](N(C)C)[C@H]2O)[C@](C)(O)C[C@@H](C)CN(CCCNc2ccnc3cc(Cl)ccc23)[C@H](C)[C@@H](O)[C@]1(C)O |  | 22 | 30000 | < 0.6 | < 0.6 | < 0.6 | 4 | 2.9 | 17.8 | 20.4 | 0.42 | 9.5 | 9 | PPB (Plasma): 43%
6 | CCN(CC)CCCC(C)Nc1ccnc2cc(Cl)ccc12 (stereo not given) |  |  |  |  |  |  |  |  |  |  |  |  |  | Activity (Plasmodium berghei [11]): inactive; Activity (Plasmodium berghei [12]): inactive; Activity (Plasmodium berghei [13]): inactive; Activity (Plasmodium berghei [14]): inactive; Activity (Plasmodium berghei [15]): inactive; Activity (Plasmodium berghei [16]): inactive
7 | CC(=O)O.CC[C@H]1OC(=O)[C@H](C)[C@@H](O[C@H]2C[C@@](C)(OC)[C@@H](O)[C@H](C)O2)[C@H](C)[C@@H](O[C@@H]2O[C@H](C)C[C@H](N(C)C)[C@H]2O)[C@](C)(O)C[C@@H](C)CN(CCCNc2ccnc3ccccc23)[C@H](C)[C@@H](O)[C@]1(C)O | >= 10 mg kg-1 |  |  |  |  |  |  |  |  |  |  |  |  | 
8 | CC[C@H]1OC(=O)[C@H](C)[C@@H](O[C@H]2C[C@@](C)(OC)[C@@H](O)[C@H](C)O2)[C@H](C)[C@@H](O[C@@H]2O[C@H](C)C[C@H](N(C)C)[C@H]2O)[C@](C)(O)C[C@@H](C)CN(CCCNC(=O)CCc2ccccc2)[C@H](C)[C@@H](O)[C@]1(C)O |  | 70 | > 50000 | < 0.6 | < 0.6 | < 0.6 | 23.3 | 5 | 6.9 | 12.7 | 0.43 | 54 | -12 | PPB (Plasma): 43%
9 | CC(=O)O.CC[C@H]1OC(=O)[C@H](C)[C@@H](O[C@H]2C[C@@](C)(OC)[C@@H](O)[C@H](C)O2)[C@H](C)[C@@H](O[C@@H]2O[C@H](C)C[C@H](N(C)C)[C@H]2O)[C@](C)(O)C[C@@H](C)CN(CCCNC(=O)CCc2ccccc2)[C@H](C)[C@@H](O)[C@]1(C)O | >= 10 mg kg-1 |  |  |  |  |  |  |  |  |  |  |  |  | 
10 | CC[C@H]1OC(=O)[C@H](C)[C@@H](O[C@H]2C[C@@](C)(OC)[C@@H](O)[C@H](C)O2)[C@H](C)[C@@H](O[C@@H]2O[C@H](C)C[C@H](N(C)C)[C@H]2O)[C@](C)(O)C[C@@H](C)CN(CCCNCc2ccnc3ccccc23)[C@H](C)[C@@H](O)[C@]1(C)O [listing 1 of 2 here] |  | 165 | > 50000 | < 0.6 | < 0.6 | < 0.6 | 10.2 | 4.9 | 8.7 | 19.5 | 0.57 | 18 | 3 | fraction unbound at 0.5 h, 1 ug/ml [10]: 0.57
11 | CC[C@H]1OC(=O)[C@H](C)[C@@H](O[C@H]2C[C@@](C)(OC)[C@@H](O)[C@H](C)O2)[C@H](C)[C@@H](O[C@@H]2O[C@H](C)C[C@H](N(C)C)[C@H]2O)[C@](C)(O)C[C@@H](C)CN(CCCNCc2ccnc3ccccc23)[C@H](C)[C@@H](O)[C@]1(C)O [listing 2 of 2 here] |  |  |  |  |  |  |  |  |  |  |  |  |  | Activity (Plasmodium berghei [17]): inactive
12 | CC(=O)O.CC[C@H]1OC(=O)[C@H](C)[C@@H](O[C@H]2C[C@@](C)(OC)[C@@H](O)[C@H](C)O2)[C@H](C)[C@@H](O[C@@H]2O[C@H](C)C[C@H](N(C)C)[C@H]2O)[C@](C)(O)C[C@@H](C)CN(CCCNCc2ccnc3ccccc23)[C@H](C)[C@@H](O)[C@]1(C)O | >= 10 mg kg-1 |  |  |  |  |  |  |  |  |  |  |  |  | 
